Experimental data reported in PubChem BioAssay AID588761 (Johns Hopkins Ion Channel Center, 2011).
Activity calls are given as the source filed them.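 The calls were made as follows: active = peak block of the KCNQ2 potassium channel above 30% at any tested dose, with a fitted dose response curve; inactive = no channel block at any dose, or no curve.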

Target: Potassium voltage-gated channel subfamily KQT member 2 (Rattus norvegicus) (UniProt O88943)
Test: KCNQ2 thallium flux blockade – cell-based, FluxOR thallium flux, CRC, selectivity assay for KCNK9 inhibitor project, SAR follow-up (AID 588761)
Summary of the method: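 System: KCNQ2-expressing CHO cells; reagent: Tl+/K+ stimulus (5x stock 7 mM Tl2SO4, 25 mM K2SO4); dosing: compound concentration-response series; incubation: dye 90 min RT, compound 20 min RT; measured by: FluxOR thallium flux, kinetic imaging, 10 s baseline, 110 s post-stimulus; benchmarks: XE-991 control; replicates: at least duplicate runs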

Chain of Potassium voltage-gated channel subfamily KQT member 2 (Rattus norvegicus) (O88943 whole entry, looked up): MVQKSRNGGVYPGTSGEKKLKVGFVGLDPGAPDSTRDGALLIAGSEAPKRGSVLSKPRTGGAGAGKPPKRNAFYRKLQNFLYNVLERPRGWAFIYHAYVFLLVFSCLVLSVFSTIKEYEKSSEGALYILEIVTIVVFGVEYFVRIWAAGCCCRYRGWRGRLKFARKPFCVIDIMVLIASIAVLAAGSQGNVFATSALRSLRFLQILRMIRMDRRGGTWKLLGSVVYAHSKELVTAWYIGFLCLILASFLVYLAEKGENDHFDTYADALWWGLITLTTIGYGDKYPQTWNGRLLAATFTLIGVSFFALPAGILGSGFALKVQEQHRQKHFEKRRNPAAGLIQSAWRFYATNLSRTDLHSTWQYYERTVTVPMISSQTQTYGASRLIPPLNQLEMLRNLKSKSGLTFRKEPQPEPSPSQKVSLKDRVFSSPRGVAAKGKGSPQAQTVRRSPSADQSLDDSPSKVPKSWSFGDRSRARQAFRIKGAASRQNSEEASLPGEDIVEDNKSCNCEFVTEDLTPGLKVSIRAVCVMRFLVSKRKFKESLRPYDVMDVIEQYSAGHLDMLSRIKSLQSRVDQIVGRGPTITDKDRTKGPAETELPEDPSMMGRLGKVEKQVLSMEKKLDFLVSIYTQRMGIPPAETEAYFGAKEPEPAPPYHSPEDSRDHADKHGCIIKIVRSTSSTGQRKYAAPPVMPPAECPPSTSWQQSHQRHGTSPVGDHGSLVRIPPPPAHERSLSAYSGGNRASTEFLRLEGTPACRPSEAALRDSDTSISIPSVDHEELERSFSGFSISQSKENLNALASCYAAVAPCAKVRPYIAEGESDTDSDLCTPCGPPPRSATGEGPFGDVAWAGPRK

Structure (SMILES) | outcome
Cc1cccc(NC(=O)c2cccc(NC(=O)c3ccccc3)c2)c1 | inactive
Cc1cccc(NC(=O)c2ccccc2NC(=O)c2ccccc2)c1 | inactive
Cc1cccc(C(=O)Nc2ccc(C(=O)Nc3ccccc3)cc2)c1 | inactive
Cc1cccc(C(=O)Nc2cccc(C(=O)Nc3ccccc3)c2)c1 | inactive
Cc1cccc(C(=O)Nc2ccccc2C(=O)Nc2ccccc2)c1 | inactive
